Calls of active or inactive are those of the source. No cut-off for these calls is given here.
Assays:
HT-29 [1] = experiment: Cytotoxic activity against human HT-29 cells after 24 hrs by MTT assay; assay type: functional, cell-based; settings: HT-29, 24 h
Summary of the method: (§1)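 MTT assay; log-phase cells seeded at 10^4 cells/well in DMEM, allowed to attach for 24 h at 37 °C, 5% CO2. Compounds dissolved in DMSO/water (1:1) and tested at 0.1–100 µM (1:2 serial dilutions), four replicates per condition. MTT at 0.5 mg/ml final added 4 h before end; dissolved in 0.1 N HCl/isopropanol, A545 read. Untreated cells as 100% growth, blank subtracted; IC50 as mean ± SD of 3–4 independent experiments.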

HepG2 [2] = experiment: Cytotoxic activity against human HepG2 cells after 48 hrs by MTT assay; assay type: functional, cell-based; settings: HepG2, 48 h; summary of the method: as §1
MCF7 [3] = experiment: Cytotoxic activity against human MCF7 cells after 48 hrs by MTT assay; assay type: functional, cell-based; settings: MCF7, 48 h; summary of the method: as §1
A549 [4] = experiment: Cytotoxic activity against human A549 cells after 24 hrs by MTT assay; assay type: functional, cell-based; settings: A549, 24 h; summary of the method: as §1
A549 [5] = experiment: Cytotoxic activity against human A549 cells after 48 hrs by MTT assay; assay type: functional, cell-based; settings: A549, 48 h; summary of the method: as §1
HeLa [6] = experiment: Cytotoxic activity against human HeLa cells after 48 hrs by MTT assay; assay type: functional, cell-based; summary of the method: as §1
LNCaP [7] = experiment: Cytotoxic activity against human LNCAP cells after 48 hrs by MTT assay; assay type: functional, cell-based; summary of the method: as §1
MCF7 [8] = experiment: Cytotoxic activity against human MCF7 cells after 24 hrs by MTT assay; assay type: functional, cell-based; settings: MCF7, 24 h; summary of the method: as §1
A-431 [9] = experiment: Cytotoxic activity against human A431 cells after 24 hrs by MTT assay; assay type: functional, cell-based; settings: A-431, 24 h; summary of the method: as §1
A-431 [10] = experiment: Cytotoxic activity against human A431 cells after 48 hrs by MTT assay; assay type: functional, cell-based; settings: A-431, 48 h; summary of the method: as §1
HT-29 [11] = experiment: Cytotoxic activity against human HT-29 cells after 48 hrs by MTT assay; assay type: functional, cell-based; settings: HT-29, 48 h; summary of the method: as §1
HepG2 [12] = experiment: Cytotoxic activity against human HepG2 cells after 24 hrs by MTT assay; assay type: functional, cell-based; settings: HepG2, 24 h; summary of the method: as §1
LNCaP [13] = experiment: Cytotoxic activity against human LNCAP cells after 24 hrs by MTT assay; assay type: functional, cell-based; summary of the method: as §1
HeLa [14] = experiment: Cytotoxic activity against human HeLa cells after 24 hrs by MTT assay; assay type: functional, cell-based; summary of the method: as §1
[15] = Inhibition of PI3K/Akt signalling pathway in human MCF7 cells at cytotoxic IC50 after 24 hrs by immunoblot; assay type: cell-based
Summary of the method: (§2)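 Cells dosed at their cytotoxic IC50 and lysed 24 h later (A431 also sampled over time) in ice-cold HEPES pH 7.5 buffer with phosphatase/protease inhibitors and 0.5% Triton X-100. 50 µg protein per lane on 10% SDS–PAGE, transferred to nitrocellulose, blocked in 5% milk/TBS-T. Probed overnight at 4 °C with anti-pAkt (Ser473; 1:1000) and β-actin loading control; HRP secondary, ECL detection. Untreated cells as control.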

HeLa [16] = experiment: Cytotoxic activity against human HeLa cells assessed as cell viability at 10 uM after 24 hrs by trypan blue exclusion method; assay type: functional; settings: read-out: Activity
Summary of the method: (§3)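 Trypan blue exclusion after 24 h compound exposure. Medium collected, attached cells trypsinized and pooled with it, then centrifuged at 1200 rpm for 5 min. Pellet resuspended in PBS with 0.2% trypan blue. 200–300 cells counted per experiment in three separate experiments. Viability is the percentage of viable cells over total cells, taken as the mean.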

[17] = Inhibition of PI3K/Akt signalling pathway in human HeLa cells at cytotoxic IC50 after 24 hrs by immunoblot; assay type: cell-based; summary of the method: as §2
[18] = Inhibition of PI3K/Akt signalling pathway in human LNCAP cells at cytotoxic IC50 after 24 hrs by immunoblot; assay type: cell-based; summary of the method: as §2
[19] = Inhibition of PI3K/Akt signalling pathway in human A431 cells at cytotoxic IC50 after 24 hrs by immunoblot; assay type: cell-based; settings: A-431; summary of the method: as §2
A-431 [20] = experiment: Cytotoxic activity against human A431 cells assessed as cell viability at 5 uM after 24 hrs by trypan blue exclusion method; assay type: functional; settings: A-431, 24 h, read-out: Activity; summary of the method: as §3
MCF7 [21] = experiment: Cytotoxic activity against human MCF7 cells assessed as cell viability at 10 uM after 24 hrs by trypan blue exclusion method; assay type: functional; settings: MCF7, 24 h, read-out: Activity; summary of the method: as §3
LNCaP [22] = experiment: Cytotoxic activity against human LNCAP cells assessed as cell viability at 10 uM after 24 hrs by trypan blue exclusion method; assay type: functional; settings: read-out: Activity; summary of the method: as §3
[23] = Inhibition of PI3K/Akt signalling pathway in human A431 cells at cytotoxic IC50 after 2 to 24 hrs by immunoblot; assay type: cell-based; settings: A-431, TDE = time-dependent effect; summary of the method: as §2

Row | SMILES | IC50 (HT-29 [1]) | IC50 (HepG2 [2]) | IC50 (MCF7 [3]) | IC50 (A549 [4]) | IC50 (A549 [5]) | IC50 (HeLa [6]) | IC50 (LNCaP [7]) | IC50 (MCF7 [8]) | IC50 (A-431 [9]) | IC50 (A-431 [10]) | IC50 (HT-29 [11]) | IC50 (HepG2 [12]) | IC50 (LNCaP [13]) | IC50 (HeLa [14]) | viability at 10 µM (HeLa [16]) | inhibition [19] | viability at 5 µM (A-431 [20]) | viability at 10 µM (MCF7 [21]) | viability at 10 µM (LNCaP [22]) | also measured
1 | C[C@]12CC[C@H](O)CC1=CC[C@@H]1[C@@H]2CC[C@]2(C)C(=O)CC[C@@H]12 [PRASTERONE] | > 50 µM | > 50 µM | > 50 µM | 47.8 µM | 47.8 µM | > 50 µM | > 50 µM | > 50 µM | > 50 µM | > 50 µM | > 50 µM | > 50 µM | > 50 µM | > 50 µM | – | – | – | – | – | –
2 | C[C@]12CC[C@H]3[C@@H](CC=C4C[C@@H](O)CC[C@@]43C)[C@@H]1CC[C@@H]2C(=O)C#Cc1ccccc1C(F)(F)F | 24.6 µM | 12.6 µM | 4.42 µM | 15.8 µM | 6.3 µM | 3.85 µM | 5.44 µM | 13.5 µM | 4.21 µM | 1.78 µM | 9.87 µM | 38.4 µM | 7.9 µM | 13.8 µM | 70.8% | Active | 0% | 18.9% | 0% | inhibition [15]: Active; inhibition [17]: Active; inhibition [18]: Active
3 | COc1ccc(C#CC(=O)[C@H]2CC[C@H]3[C@@H]4CC=C5C[C@@H](O)CC[C@]5(C)[C@H]4CC[C@]23C)c(C)c1 | 48.4 µM | 45.7 µM | 18.8 µM | 44.3 µM | 30.5 µM | 23.6 µM | 30.8 µM | 44.1 µM | 44.1 µM | 13.7 µM | 22.7 µM | > 50 µM | 41.7 µM | > 50 µM | – | – | – | – | – | –
4 | C[C@]12CC[C@H]3[C@@H](CC=C4C[C@@H](O)CC[C@@]43C)[C@@H]1CC[C@@H]2C(=O)C#Cc1ccc(F)cc1 | > 50 µM | > 50 µM | > 50 µM | > 50 µM | 40.6 µM | 43.7 µM | 10.8 µM | > 50 µM | 7.16 µM | 2.18 µM | 44.7 µM | > 50 µM | 12.4 µM | > 50 µM | 98.4% | Active | 28.6% | 90.4% | 25.6% | –
5 | C#Cc1cccc(C#CC(=O)[C@H]2CC[C@H]3[C@@H]4CC=C5C[C@@H](O)CC[C@]5(C)[C@H]4CC[C@]23C)c1 | > 50 µM | 17.9 µM | 5.15 µM | > 50 µM | 20.2 µM | > 50 µM | 16.9 µM | 11.2 µM | 4.85 µM | 1.52 µM | > 50 µM | 42.6 µM | 19.1 µM | > 50 µM | 93.2% | Active | 0% | 0% | 90.3% | inhibition [15]: Active
6 | COc1ccc(C#CC(=O)[C@H]2CC[C@H]3[C@@H]4CC=C5C[C@@H](O)CC[C@]5(C)[C@H]4CC[C@]23C)cc1 | > 50 µM | > 50 µM | > 50 µM | > 50 µM | > 50 µM | 26.7 µM | 47.6 µM | > 50 µM | > 50 µM | > 50 µM | > 50 µM | > 50 µM | > 50 µM | > 50 µM | – | – | – | – | – | –
7 | C[C@]12CC[C@H]3[C@@H](CC=C4C[C@@H](O)CC[C@@]43C)[C@@H]1CC[C@@H]2C(=O)C#Cc1cccc(F)c1 | > 50 µM | > 50 µM | 14.7 µM | > 50 µM | 24.9 µM | 6.44 µM | 9.48 µM | 28.4 µM | > 50 µM | 45.3 µM | 28.6 µM | > 50 µM | 14.7 µM | 21.4 µM | – | – | – | – | – | –
8 | Cc1cc(C)c(C#CC(=O)[C@H]2CC[C@H]3[C@@H]4CC=C5C[C@@H](O)CC[C@]5(C)[C@H]4CC[C@]23C)cc1C | > 50 µM | 48.6 µM | 7.78 µM | > 50 µM | > 50 µM | 32.4 µM | 46.2 µM | 39 µM | 39.3 µM | 12.5 µM | > 50 µM | > 50 µM | > 50 µM | > 50 µM | – | – | – | – | – | –
9 | C[C@]12CC[C@H]3[C@@H](CC=C4C[C@@H](O)CC[C@@]43C)[C@@H]1CC[C@@H]2C(=O)C#Cc1cccc(C(F)(F)F)c1 | > 50 µM | 16.4 µM | 18.6 µM | 29.3 µM | 20.7 µM | 8.34 µM | 17.4 µM | 31.4 µM | 2.28 µM | 0.54 µM | 26.4 µM | 45.7 µM | 26.2 µM | 25.1 µM | 92.5% | Active | 0% | 94.2% | 92.1% | inhibition [23]: tde
10 | Cc1cc(C#CC(=O)[C@H]2CC[C@H]3[C@@H]4CC=C5C[C@@H](O)CC[C@]5(C)[C@H]4CC[C@]23C)ccc1F | > 50 µM | > 50 µM | 11.3 µM | 40.1 µM | 28.2 µM | > 50 µM | 38.4 µM | 17.6 µM | > 50 µM | > 50 µM | 26.7 µM | > 50 µM | > 50 µM | > 50 µM | – | – | – | – | – | –
